Entries after “also recorded” stand apart in the source; their conditions may differ.
Experiments:
ScpC protease [1] = conditions: S. pyogenes; cited from earlier work
PepO [2] = test: Cleavage of cathelicidins by recombinant PepO; format: in vitro ADME, Streptococcus suis; conditions: 20 μM peptide, 500 nM PepO, PBS, 37°C, 3 hours; SDS-PAGE
Method in brief: (§1)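 Enzyme: His-tagged PepO (aa 29–663) or its Glu513→Ala variant, expressed from pET22b in E. coli BL21(DE3) with 0.5 mM IPTG at 16°C for 12 h. Purified by Ni-Sepharose and exchanged into PBS. Substrates were synthetic LL-37 or mCRAMP (>95% purity). Uncleaved peptide served as control. Products were analysed by SDS-PAGE or MALDI-TOF/TOF MS.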

PepOE513A = test: Cleavage of cathelicidins by catalytic site-mutated PepOE513A; format: in vitro ADME, Streptococcus suis; conditions: 20 μM peptide, 500 nM PepOE513A, PBS, 37°C, 3 hours; SDS-PAGE
Method in brief: as §1

[3] = tested on: S. suis WT, ΔpepO, and CΔpepO strains; test: Bactericidal assay, sensitivity of S. suis strains toward cathelicidins; format: cell-based, Streptococcus suis; conditions: 8 × 10^4 CFU/ml in PBS, peptide 0–4 μM, 37°C, 1 hour, CFU counting on TSA
Method in brief: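 S. suis serotype 2 strain 05ZYH33 (wild type), its ΔpepO mutant and the complemented strain were grown in TSB at 37°C with 5% CO2 to OD600 0.5. Cells were washed twice and resuspended in PBS. After 1 h at 37°C with LL-37 or mCRAMP, samples were serially diluted and plated on TSA to count surviving CFU.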

S. suis ΔpepO = test: Live/Dead staining; format: cell-based, Streptococcus suis; conditions: 1 × 10^5 CFU/ml, 2 μM, 1 hour, CLSM
Method in brief: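 S. suis serotype 2 strain 05ZYH33 ΔpepO mutant, grown in TSB at 37°C/5% CO2; fresh culture washed twice, diluted to 1 × 10^5 CFU/ml. Exposed 1 h to 2 μM cathelicidin peptides, their PepO digests (20 μM peptide + 500 nM His-tagged PepO, PBS, 37°C, 3 h) or truncated fragments. BacLight stained, washed after 15 min, confocal imaging: SYTO9 480/500 nm, PI 490/635 nm.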

Mouse neutrophils = test: Neutrophil chemotaxis assay; format: cell-based; conditions: 1 μM in bottom chamber, 5 × 10^5 cells, 40 minutes, 37°C
Method in brief: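 Bone-marrow neutrophils from C57BL/6 mice, purified on Histopaque-1119/1077 gradients, CellTracker Green-labelled, 1 × 10^7 cells/ml in RPMI-1640. 5 × 10^5 cells placed in Transwell inserts; 1 μM peptides, PepO digests or fragments in lower chamber; 5 μM fMLP as positive control. 40 min at 37°C, migrated cells counted by fluorescence microscopy. CI = cells migrating toward stimulus ÷ toward medium.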

[4] = tested on: Mouse peritoneal macrophages; test: Lysosome formation analysis; format: cell-based; conditions: 2 μM, 37°C, 4 hours, 5 × 10^4 cells, CLSM
Method in brief: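 Macrophages from peritoneal fluid of C57BL/6 mice 3 days after i.p. thioglycollate; spun 600 × g 10 min, kept in RPMI-1640, non-adherent cells removed at 6 h. 5 × 10^4 cells exposed 4 h at 37°C to peptides, PepO digests or fragments. Fixed in 4% formaldehyde, permeabilised with 0.1% Triton X-100, blocked in 3% BSA. Rabbit anti-LAMP1 (37°C, 1 h), Alexa Fluor 594 secondary, DAPI; confocal imaging.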

ApdS = conditions: cited from earlier work
aminopeptidase ApdS = conditions: S. suis; cited from earlier work
PepO [5] = test: 500 nM of PepO in PBS; conditions: S. suis, 37°C, up to 3 hours
ScpC protease [6] = conditions: cited from earlier work

Substance: GLLRKGGEKIGEKLKKIGQKIKNFFQKLVPQPEQ
- not cleaved (ScpC protease [1]): cannot cleave mCRAMP

Substance: LL-37
- Cleavage by PepO (PepO [2]): the band intensity of LL-37 disappeared
- Cleavage by PepOE513A (PepOE513A): could not cleave LL-37
- Resistance of complementary strain CΔpepO [3]: partially restored
- Membrane damage, viable and dead bacteria (SYTO9/PI) (S. suis ΔpepO): the number of dead bacteria was clearly larger than that in the PBS-treated group
- Chemotaxis of neutrophils (chemotaxis index, CI) (Mouse neutrophils): effectively chemoattracted mouse neutrophils
- Lysosome formation (LAMP1) [4]: facilitated lysosome formation in mouse macrophages
- Time to cleavage by ApdS (ApdS): in just a few seconds

Substance: LLGDFFRKSKEKIGKEFKRIVQRIKDFLRNLVPRTES
- fragment found (aminopeptidase ApdS): 3 AA at the N-terminal
- fragment found (PepO [5]): FR-7 (F6-K12); FRKSKEK, major; also recorded: IG-7 (I13-R19); IGKEFKR, major

Substance: mCRAMP
- Cleavage by PepO (PepO [2]): also cleaved by PepO
- Membrane damage, viable and dead bacteria (SYTO9/PI) (S. suis ΔpepO): the number of dead bacteria was clearly larger than that in the PBS-treated group
- Chemotaxis of neutrophils (chemotaxis index, CI) (Mouse neutrophils): chemoattracted mouse neutrophils just as well as LL-37
- Lysosome formation (LAMP1) [4]: facilitated lysosome formation in mouse macrophages
- Cleavage by ScpC protease (ScpC protease [6]): cannot cleave mCRAMP

Reference: paper PMC10732652 (Virulence, 2023)
